The results in this text go back to ChEMBL document CHEMBL4052637, “Discovery and Characterization of R/S-N-3-Cyanophenyl-N'-(6-tert-butoxycarbonylamino-3,4-dihydro-2,2-dimethyl-2H-1-benzopyran-4-yl)urea, a New Histone Deacetylase Class III Inhibitor Exerting Antiproliferative Activity against Cancer Cell Lines” (J Med Chem, 2017).

A short description of assay [1]: Antiproliferative activity against human U373 cells after 72 hrs by MTT assay. In kind it is functional, cell-based, U-373MG ATCC. Conditions: U373 MG. The essentials:
(§1)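 MTT assay: cells in RPMI 1640 with 10% heat-inactivated FCS at 37 °C and 5% CO2 were seeded 24 h before treatment. They were exposed 72 h to compound at 0.01–100 μM, with DMSO as solvent.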

The target in assay [2] is T1, NAD-dependent protein deacetylase sirtuin-2 (Homo sapiens, UniProt Q8IXJ6).
T1 sequence (Q8IXJ6 whole entry): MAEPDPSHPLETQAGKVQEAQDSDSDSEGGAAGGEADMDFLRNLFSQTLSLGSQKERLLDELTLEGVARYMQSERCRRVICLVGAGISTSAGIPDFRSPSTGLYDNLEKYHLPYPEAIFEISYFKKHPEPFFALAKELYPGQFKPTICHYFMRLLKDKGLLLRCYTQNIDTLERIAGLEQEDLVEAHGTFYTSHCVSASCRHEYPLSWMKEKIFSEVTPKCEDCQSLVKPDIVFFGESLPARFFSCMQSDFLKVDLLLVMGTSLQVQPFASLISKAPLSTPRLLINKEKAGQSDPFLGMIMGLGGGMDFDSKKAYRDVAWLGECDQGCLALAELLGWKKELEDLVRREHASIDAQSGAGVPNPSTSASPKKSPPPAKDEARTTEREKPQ
The assay is described as follows: Inhibition of N-terminal His-tagged recombinant human SIRT-2 expressed in Escherichia coli using Fluor-de-Lys-SIRT1 as substrate after 15 mins by fluorescence assay.

Assay [3] deals with Histone deacetylase 2 (Homo sapiens) (UniProt Q92769). The assay is described as follows: Inhibition of His-tagged recombinant full length human HDAC2 expressed in baculovirus infected insect cells at 0.1 to 100 uM using Fluor-de-Lys-SIRT1 as substrate after 15 mins by fluorescence assay.
Assay [4] has as its target Histone deacetylase 8 (Homo sapiens) (UniProt Q9BY41). The assay is described as follows: Inhibition of recombinant human HDAC8 expressed in Escherichia coli at 0.1 to 100 uM using Fluor-de-Lys-HDAC8 as substrate after 15 mins by fluorescence assay.
Assay [5] is filed under the species Homo sapiens. Kind of assay: Inhibition of HDAC isolated from human K562 cells at 0.1 to 100 uM using Fluor-de-Lys as substrate after 15 mins by fluorescence assay.
Assay [6] is described as follows: Induction of senescence in human U373 cells at 5 uM after 6 days by beta-galactosidase assay relative to control. In kind it is functional, U-373MG ATCC. The essentials: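 Cells were kept 6 days in medium containing 5 μM compound or DMSO vehicle, then stained for senescence-associated β-galactosidase activity. Blue-stained cells were counted and expressed as a percentage of total cells counted. Two independent experiments.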

Assay [7] relates to HCT-116. Kind of assay: Antiproliferative activity against human HCT116 cells expressing wild type p53 after 72 hrs by MTT assay. In kind it is functional, cell-based. The essentials: as §1
For assay [8], the system named is SW1573/2R160. The assay is described as follows: Antiproliferative activity against human SW1573/2R160 cells overexpressing ABCB1 after 72 hrs by MTT assay. In kind it is functional, cell-based. The essentials:
as §1

Assay [9] can be described thus: Cytostatic activity against human U373 cells at 10 uM after 72 hrs by quantitative videomicroscopy relative to control. In kind it is functional, U-373MG ATCC. The essentials: (§2)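 Cells were grown in 25 cm2 flasks, and phase-contrast images were recorded every 4 min over 72 h, in triplicate. Global growth is cell count on the last image divided by cell count on the first, at 24, 48 and 72 h. The GGR index is treated GG divided by control GG.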

The test system of assay [10] is Hs 683. Kind of assay: Cytostatic activity against human Hs683 cells at 10 uM after 72 hrs by quantitative videomicroscopy relative to control. In kind it is functional. The essentials: as §2
A short description of assay [11]: Induction of apoptosis in human U373 cells at 10 uM after 72 hrs by TUNEL method relative to control. The class given is functional, U-373MG ATCC.
In assay [12] the target is T2, NAD-dependent protein deacetylase sirtuin-1 (Homo sapiens) (UniProt Q96EB6).
T2 sequence (whole entry): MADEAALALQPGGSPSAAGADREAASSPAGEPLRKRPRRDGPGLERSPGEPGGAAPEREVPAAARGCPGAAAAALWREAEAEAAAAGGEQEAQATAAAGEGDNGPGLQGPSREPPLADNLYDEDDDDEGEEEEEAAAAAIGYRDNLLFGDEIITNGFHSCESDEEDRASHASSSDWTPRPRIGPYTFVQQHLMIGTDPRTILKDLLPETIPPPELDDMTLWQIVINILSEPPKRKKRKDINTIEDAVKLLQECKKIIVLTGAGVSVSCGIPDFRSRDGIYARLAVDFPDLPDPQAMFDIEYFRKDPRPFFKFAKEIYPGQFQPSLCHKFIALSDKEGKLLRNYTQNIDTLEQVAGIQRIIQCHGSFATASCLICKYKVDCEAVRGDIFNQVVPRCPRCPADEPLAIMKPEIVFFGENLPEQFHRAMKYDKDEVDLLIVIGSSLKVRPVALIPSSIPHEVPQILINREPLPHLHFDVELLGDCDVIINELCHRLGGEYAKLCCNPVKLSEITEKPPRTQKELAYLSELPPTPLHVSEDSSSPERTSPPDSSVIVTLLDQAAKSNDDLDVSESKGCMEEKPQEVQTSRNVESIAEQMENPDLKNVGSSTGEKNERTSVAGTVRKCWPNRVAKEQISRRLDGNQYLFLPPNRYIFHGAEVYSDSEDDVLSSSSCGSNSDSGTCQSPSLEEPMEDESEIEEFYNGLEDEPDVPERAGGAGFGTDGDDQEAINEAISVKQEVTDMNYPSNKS
The assay is described as follows: Inhibition of SIRT1 in human Hs683 cells assessed as increase of histone H4 acetylation at 2.5 uM after 8 hrs by Western blotting method relative to control. In kind it is cell-based.

For assay [13], the target named is T3, NAD-dependent protein deacetylase sirtuin-2 (Homo sapiens) (UniProt Q8IXJ6).
T3 sequence (whole entry): T1 sequence (Q8IXJ6 whole entry)
Kind of assay: Inhibition of SIRT2 in human Hs683 cells assessed as increase of alpha-tubulin acetylation at 5 uM after 8 hrs by Western blotting method relative to control. In kind it is cell-based.

Assay [14] has as its system Hs 683. Kind of assay: Cell cycle arrest in human Hs683 cells assessed as accumulation at G2/M phase at 2 uM after 24 to 48 hrs by propidium iodide staining-based flow cytometry. In kind it is functional. Conditions: 5.8 uM, in the assay text read “at 5.8 uM” for “at 2 uM”. The essentials: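 Cells were exposed to compound at the IC50 for each line from the 72 h MTT assay, or to a reference HDAC inhibitor at 2 μM. Cell cycle distribution was analyzed after 24 and 48 h. Results are mean ± SD of three independent experiments, with p values against control cells.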

Assay [15] concerns NCI-H522. Kind of assay: Growth inhibition of human NCI-H522 cells after 48 hrs by SRB assay. In kind it is functional. As to conditions: NCI-H522, 48 h.
Assay [16] concerns COLO 205. The assay is described as follows: Growth inhibition of human COLO205 cells after 48 hrs by SRB assay. The class given is functional. Conditions: COLO 205, 48 h.
Assay [17] concerns HCT-15. Kind of assay: Growth inhibition of human HCT15 cells after 48 hrs by SRB assay. In kind it is functional. As to conditions: HCT-15, 48 h.
The test system of assay [18] is HT-29. Kind of assay: Growth inhibition of human HT-29 cells after 48 hrs by SRB assay. The class given is functional. As to conditions: HT-29, 48 h.
Assay [19] relates to IGROV-1. The assay is described as follows: Growth inhibition of human IGROV1 cells after 48 hrs by SRB assay. Conditions: IGROV-1, 48 h. In kind it is functional.
Assay [20] has as its system NCI/ADR-RES. Kind of assay: Growth inhibition of human NCI-ADR-RES cells after 48 hrs by SRB assay. The class given is functional.
In assay [21] the test system is SK-OV-3. The assay is described as follows: Growth inhibition of human SKOV3 cells after 48 hrs by SRB assay. In kind it is functional. As to conditions: SK-OV-3, 48 h.

Each structure is given as a SMILES string. Activity calls are given as the source filed them. The calls are words filed in the database; no cut-off is given here. Bounds are passed on as bounds.

Sequence of Histone deacetylase 8 (Homo sapiens) (Q9BY41 whole entry): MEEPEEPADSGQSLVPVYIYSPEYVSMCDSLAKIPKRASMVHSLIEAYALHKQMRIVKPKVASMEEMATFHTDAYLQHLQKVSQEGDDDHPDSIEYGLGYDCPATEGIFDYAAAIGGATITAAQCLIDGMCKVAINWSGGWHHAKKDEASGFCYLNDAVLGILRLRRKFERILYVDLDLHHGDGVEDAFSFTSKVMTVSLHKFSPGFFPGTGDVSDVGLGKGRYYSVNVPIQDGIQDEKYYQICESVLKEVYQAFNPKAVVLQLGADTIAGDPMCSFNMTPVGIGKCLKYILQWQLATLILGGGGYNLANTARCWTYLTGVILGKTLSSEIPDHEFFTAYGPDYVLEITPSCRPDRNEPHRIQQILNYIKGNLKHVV
Sequence of Histone deacetylase 2 (Homo sapiens) (Q92769 whole entry): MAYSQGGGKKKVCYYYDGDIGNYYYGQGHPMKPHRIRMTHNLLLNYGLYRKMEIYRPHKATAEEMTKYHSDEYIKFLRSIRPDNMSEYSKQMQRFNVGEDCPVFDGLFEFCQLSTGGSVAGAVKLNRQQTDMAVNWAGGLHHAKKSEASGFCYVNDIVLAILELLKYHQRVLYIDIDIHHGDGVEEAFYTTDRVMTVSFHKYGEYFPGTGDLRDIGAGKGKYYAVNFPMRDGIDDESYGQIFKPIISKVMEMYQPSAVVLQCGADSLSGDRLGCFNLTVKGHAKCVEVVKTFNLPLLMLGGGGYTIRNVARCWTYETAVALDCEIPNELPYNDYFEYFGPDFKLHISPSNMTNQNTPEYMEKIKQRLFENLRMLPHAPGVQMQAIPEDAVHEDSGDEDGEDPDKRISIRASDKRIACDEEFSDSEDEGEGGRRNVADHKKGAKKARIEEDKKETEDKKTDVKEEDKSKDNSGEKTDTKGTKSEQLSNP

As to `CC(C)(C)OC(=O)Nc1ccc2c(c1)C(NC(=O)Nc1cccc(C#N)c1)CC(C)(C)O2` (stereo unspecified), the IC50 is 6 to 7.5 µM in assay [1] and 4.2 µM in assay [2]. Moreover, the inhibition entry in assay [3], in assay [4] and in assay [5] was “inactive” throughout. Also, the Activity was 18.2% in assay [6], 70% in assay [9], “>=50%” in [10] and under 10% in [11]. Besides, the result in assay [7], in [8] and in assay [14] was Active. The fold change (FC) was 1.9 in [12] and 1.5 in [13]. Besides, the GI50 in assay [15] is 3.24 µM; in [16], 3.55 µM; in assay [17] it was 2000 nM; in assay [18], 6.92 µM; in assay [19], 6.31 µM; in assay [20], 3.09 µM. For the same compound, the GI50 in assay [21] is 9.12 µM.
